Results from different studies.
Lines come from different studies, so protocols differ.
Cell line: NCI-H522
Observed: cell growth or viability

COc1ccc(-c2ccc(-c3ccc(C(=N)N)nc3)s2)cc1Cl
GI50 (SRB): 2.1 µM

COc1ccc(C(=O)/C=C/c2cccnc2)cc1S(N)(=O)=O
GI50 (SRB; 48 h): 10.5 µM

S=C([S][Au-][P+](CCCCCC[P+]([Au-][S]C(=S)n1cccn1)(c1ccccc1)c1ccccc1)(c1ccccc1)c1ccccc1)n1cccn1
GI50 (SRB): 1.62 µM

c1ccc(-c2n(Cc3ccc4ccccc4c3)cc[n+]2Cc2ccc3ccccc3c2)cc1
TGI (SRB): 2.58 µM

COc1ccc(C2=Nn3c(NN=C4C(=O)Nc5ccc(OC)cc54)nnc3SC2)cc1
inhibition (SRB; 10 µM): 25%

COc1ccc(C(=O)/C=C/c2ccc3ccccc3c2)cc1S(N)(=O)=O
inhibition (SRB; 10 µM): 163%

CCCc1n(Cc2ccc3ccccc3n2)cc[n+]1Cc1ccc2ccccc2n1
TGI (SRB): 4.3 µM

COc1ccc(C(=O)/C=C/c2cccc(Br)c2)cc1S(N)(=O)=O
GI50 (SRB; 48 h): 1.6 µM

CCCCc1n(Cc2ccc3ccccc3n2)cc[n+]1Cc1ccc2ccccc2n1
TGI (SRB): 4.19 µM

COc1cccc(Oc2ccccc2NC(=O)CNC(=O)c2cccc3ccccc23)c1
GI50 (SRB; 48 h): 0.178 µM

CCc1n(Cc2ccc3ccccc3n2)cc[n+]1Cc1ccc2ccccc2c1
TGI (SRB): 0.986 µM

O=C1NCCc2[nH]c(-c3ccncc3)cc21
IC50: > 10 µM

COc1ccc(C2=Nn3c(NN=C4C(=O)Nc5ccc(Cl)cc54)nnc3SC2)cc1
inhibition (SRB; 10 µM): 34%

COc1ccc(C(=O)/C=C/c2cccc(Cl)c2Cl)cc1S(N)(=O)=O
inhibition (SRB; 10 µM): 156%
